According to ChEMBL document CHEMBL4351002, “Design, synthesis and antitumor study of a series of N-Cyclic sulfamoylaminoethyl substituted 1,2,5-oxadiazol-3-amines as new indoleamine 2, 3-dioxygenase 1 (IDO1) inhibitors” (Eur J Med Chem, 2019):

Assays:
CT26 [1] = test: Antitumour activity against mouse CT26 cells allografted in Balb/c mouse assessed as tumour volume at 100 mg/kg, po bid for 14 days starting 8 days post inoculation measured thrice per week (reference value: 1557 +/- 256 mm3); format: functional
How it was run: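 Female BALB/c mice (4-6 weeks old) inoculated s.c. in the right lower flank with 0.3 x 10⁶ CT26 cells in 0.1 mL PBS. Dosing began on day 8 at about 49 mm³; 8 mice per group, stratified randomization by tumor volume. Caliper measurement thrice weekly, V = 0.5 a*b². TGI (%) = [1-(Ti-T0)/(Vi-V0)]×100 versus vehicle. One-way ANOVA with Games-Howell test.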

[2] = AUCinfinity in Sprague-Dawley rat at 3 mg/kg, po measured at 0.25 to 24 hrs by HPLC coupled LC-MS/MS analysis; format: ADME, organism-based; set-up: dose 3 mg/kg, route oral, time infinity; conditions: Sprague-Dawley, in vivo
How it was run: (§1)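 Oral gavage of 3 mg/kg as a suspension in DMSO/0.5% HPMC (5/95, v/v) to male SD rats (n = 3). Blood was sampled at 0.25, 0.5, 1, 2, 4, 8 and 24 h and held on wet ice. Serum was obtained by centrifugation, stored at -20 °C and analysed by LC-MS/MS. Values are the average of three runs.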

CT26 [3] = test: Antitumour activity against mouse CT26 cells allografted in Balb/c mouse assessed as median survival time at 100 mg/kg, po bid for 22 days starting 8 days post inoculation measured thrice per week (reference value: 20 days); format: functional
[4] = Toxicity in Balb/c mouse allografted with mouse CT26 cells assessed as change in body weight at 100 mg/kg, po bid for 14 days starting 8 days post inoculation measured thrice per week; format: organism-based; conditions: in vivo
How it was run: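 Body weight was followed in female BALB/c mice carrying s.c. CT26 tumors (0.3 x 10⁶ cells). Treatment started on day 8 at about 49 mm³, with 8 mice per group. Values are means ± SEM per group.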

[5] = AUClast in Sprague-Dawley rat at 3 mg/kg, po measured at 0.25 to 24 hrs by HPLC coupled LC-MS/MS analysis; format: ADME, organism-based; set-up: dose 3 mg/kg, time 0 - last, route oral; conditions: in vivo; how it was run: as §1
[6] = Oral bioavailability in Sprague-Dawley rat 3 mg/kg measured at 0.25 to 24 hrs by HPLC coupled LC-MS/MS analysis; format: ADME, organism-based; conditions: Sprague-Dawley, in vivo
How it was run: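 Male SD rats (n = 3) were dosed by gavage at 3 mg/kg as a suspension in DMSO/0.5% HPMC (5/95). Blood was sampled at 0.25, 0.5, 1, 2, 4, 8 and 24 h, and serum was analysed by LC-MS/MS. Bioavailability was derived against a 1 mg/kg iv dose. Values are the average of three runs.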

CT26 [7] = test: Antitumour activity against mouse CT26 cells allografted in Balb/c mouse assessed as tumour growth inhibition at 100 mg/kg, po bid for 14 days starting 8 days post inoculation in presence of mouse PD-1 antibody at 10 mg/kg, ip biw for 2 weeks measured thrice per week (reference value: 37%)

O=S1(=O)NCCN1CCNc1nonc1/C(=N/O)Nc1ccc(F)c(Br)c1
Activity (CT26 [1]): 1447 mm3
AUC(0-inf) [2]: 356 ng·h/mL
MST (CT26 [3]): 20 days
Activity [4]: Non-Toxic
AUC(0-t) [5]: 275 ng·h/mL
bioavailability [6]: 22.6%
TGI (CT26 [7]): 47.4%
